Measured values from ChEMBL document CHEMBL4373638, “Anthranilic amide and imidazobenzothiadiazole compounds disrupt Mycobacterium tuberculosis membrane potential” (Medchemcomm, 2019).
Active and inactive are the calls of the source. The rule behind the calls is not given here.

Key:
HepG2 [1] = test: Disruption of mitochondrial membrane potential in human HepG2 cells at less than IC50 concentration after 30 mins by DiOC2 probe based fluorescence assay; type: ADME, cell-based; settings: hepg2, 0.5 h
[2] = test system: Mycobacterium tuberculosis; test: Disruption of membrane potential loss in Mycobacterium tuberculosis H37Rv at < MBC concentration at pH 4.5 after 15 mins measured at pH 6.8 by DiOC2 probe based fluorescence assay; type: functional, organism-based
[3] = test system: Mycobacterium tuberculosis; test: Disruption of membrane potential loss in Mycobacterium tuberculosis H37Rv at MBC concentration at pH 4.5 after 15 mins measured at pH 5.6 by DiOC2 probe based fluorescence assay; type: functional, organism-based
Procedure, shortened: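 Mid-log Mtb grown in 7H9-OADC-Tw, concentrated to OD590 ~1.0 in 7H9-Tw adjusted to assay pH (6.8 or 5.6), loaded with 15 μM DiOC2 for 20 min at RT, washed, then exposed to 2-fold serial dilutions for 15 min at RT; red (488/650 nm) to green (488/530 nm) fluorescence ratio; CCCP positive, DMSO vehicle controls; representative of two runs.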

[4] = test system: Mycobacterium tuberculosis; test: Antitubercular activity against non-replicating Mycobacterium tuberculosis H37Rv assessed as microbial killing at 115 to 230 uM at pH 5.5; type: functional, organism-based; settings: TDE = time-dependent effect
Procedure, shortened: (§1)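 Non-replicating kill kinetics: late-log H37Rv (OD590 0.6–1.0) resuspended in phosphate citrate buffer with 0.05% tyloxapol, inoculated at ~10⁶ CFU mL⁻¹, compound added (2% DMSO final), incubated standing at 37 °C; aliquots plated for CFU every 7 days, plates counted after 4 weeks at 37 °C.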

HepG2 [5] = test: Disruption of mitochondrial membrane potential in human HepG2 cells up to 200 uM after 30 mins by DiOC2 probe based fluorescence assay; type: ADME, cell-based; settings: hepg2, 0.5 h
[6] = test system: Mycobacterium tuberculosis; test: Antitubercular activity against non-replicating Mycobacterium tuberculosis H37Rv assessed as log reduction in CFU at 10 to 100 uM at pH 4.5 to 6.8 after 7 days; type: functional
RAW264.7 = test: Cytotoxicity against mouse RAW264.7 cells; type: cell-based
[7] = test system: Mycobacterium tuberculosis; test: Antitubercular activity against Mycobacterium tuberculosis H37Rv infected in mouse RAW264.7 cells; type: functional, organism-based
[8] = test system: Mycobacterium tuberculosis; test: Antitubercular activity against non-replicating Mycobacterium tuberculosis H37Rv assessed as microbial killing at 125 to 250 uM at pH 5.5; type: functional, organism-based; settings: TDE = time-dependent effect; procedure, shortened: as §1
[9] = test system: Mycobacterium tuberculosis; test: Antitubercular activity against non-replicating Mycobacterium tuberculosis H37Rv assessed as microbial killing at 130 to 260 uM at pH 5.5; type: functional, organism-based; settings: TDE = time-dependent effect; procedure, shortened: as §1
[10] = test system: Mycobacterium tuberculosis; test: Antitubercular activity against non-replicating Mycobacterium tuberculosis H37Rv assessed as microbial killing at 145 to 290 uM at pH 5.5; type: functional, organism-based; settings: TDE = time-dependent effect; procedure, shortened: as §1

## CCCCNC(=O)c1ccccc1NS(=O)(=O)c1ccc(Br)cc1
HepG2 [1]
  Activity: Toxic
[2]
  Activity: Active
[3]
  Activity: Active

## O=C(Nc1ccc(Cl)cc1)c1ccccc1NS(=O)(=O)c1ccc(Br)cc1
[4]
  Activity: Tde

## Cc1nnc(Sc2ccc3nsnc3c2[N+](=O)[O-])s1
HepG2 [1]
  Activity: Toxic

## O=C(Nc1ccc(Cl)cc1Cl)c1ccccc1NS(=O)(=O)c1ccc(Br)cc1
[2]
  Activity: Active
[3]
  Activity: Active

## NC(=O)c1ccccc1NS(=O)(=O)c1ccc(Br)cc1
HepG2 [5]
  Activity: Non-Toxic
[3]
  Activity: inactive

## O=[N+]([O-])c1c(Sc2ccccn2)ccc2nsnc12
HepG2 [1]
  Activity: Toxic

## O=[N+]([O-])c1cc2nc(C(F)(F)F)[nH]c2c2nsnc12
[6]
  Activity: >4 log10CFU

## O=C(Nc1ccccc1)c1ccccc1NS(=O)(=O)c1ccc(Br)cc1
HepG2 [1]
  Activity: Toxic
[3]
  Activity: Active

## CCNc1ccccc1C(=O)Nc1ccc(Cl)cc1Cl
HepG2 [5]
  Activity: Non-Toxic
[3]
  Activity: Active

## CCN(C)c1ccccc1C(=O)Nc1ccc(Cl)cc1Cl
RAW264.7
  Activity: Toxic
[7]
  Activity: Active

## Cc1ccc(S(=O)(=O)Nc2ccccc2C(=O)Nc2ccc(Cl)cc2Cl)cc1
[8]
  Activity: Tde

## CN(C(=O)c1ccccc1NS(=O)(=O)c1ccc(Br)cc1)c1ccc(Cl)cc1Cl
HepG2 [1]
  Activity: Toxic
[2]
  Activity: Active
[3]
  Activity: Active

## O=C(Nc1ccccn1)c1ccccc1NS(=O)(=O)c1ccc(Br)cc1
[9]
  Activity: Tde

## CS(=O)(=O)Nc1ccccc1C(=O)Nc1ccc(Cl)cc1Cl
[10]
  Activity: Tde
